Hits are enriched below; roughly 3% of the tested compounds scored in any of these assays.
MC4R barr agon – MC4R agonists recruiting beta-arrestin, primary screen, cell-based, luminescence, agonist arm of biased-ligand search; Melanocortin receptor 4 (Homo sapiens), P32245; U2OS MC4R beta-arrestin complementation; percent of melanotan II response, DMSO zero; activation, % at 8.9 µM; 0.98% of 360,000 active; AID 540308, 2011;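 active = activation above a per-plate cutoff, the mean activation of sample wells on that plate plus 3 SD, cut at about 8% in these data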
ABHD5-PLIN5 inh – ABHD5-PLIN5 interaction inhibitors, primary screen, cell lysate, split luciferase complementation, luminescence; Split G. princeps luciferase complementation, 4 h; AID 602281, 2012; inhibition, % at 4 µM; 0.78% of 360,000 active;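 active = inhibition above the mean inhibition across every tested compound plus 3 SD, cut at about 22% in these data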;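 also: 0% = DMSO only wells and the 100% control is not disclosed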
Target sequence (Q00G26 whole entry, looked up): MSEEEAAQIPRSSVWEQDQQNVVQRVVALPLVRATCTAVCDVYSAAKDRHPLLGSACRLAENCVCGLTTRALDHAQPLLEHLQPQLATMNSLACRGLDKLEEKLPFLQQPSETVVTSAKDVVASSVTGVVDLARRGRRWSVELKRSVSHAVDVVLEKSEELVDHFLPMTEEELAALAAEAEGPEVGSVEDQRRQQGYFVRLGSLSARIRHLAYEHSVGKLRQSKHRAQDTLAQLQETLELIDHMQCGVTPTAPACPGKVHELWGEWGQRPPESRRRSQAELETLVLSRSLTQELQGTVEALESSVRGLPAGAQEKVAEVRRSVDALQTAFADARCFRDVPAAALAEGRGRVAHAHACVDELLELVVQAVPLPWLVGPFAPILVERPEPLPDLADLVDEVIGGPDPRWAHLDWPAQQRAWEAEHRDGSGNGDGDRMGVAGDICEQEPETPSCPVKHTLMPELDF
Target sequence (Q8WTS1 whole entry, looked up): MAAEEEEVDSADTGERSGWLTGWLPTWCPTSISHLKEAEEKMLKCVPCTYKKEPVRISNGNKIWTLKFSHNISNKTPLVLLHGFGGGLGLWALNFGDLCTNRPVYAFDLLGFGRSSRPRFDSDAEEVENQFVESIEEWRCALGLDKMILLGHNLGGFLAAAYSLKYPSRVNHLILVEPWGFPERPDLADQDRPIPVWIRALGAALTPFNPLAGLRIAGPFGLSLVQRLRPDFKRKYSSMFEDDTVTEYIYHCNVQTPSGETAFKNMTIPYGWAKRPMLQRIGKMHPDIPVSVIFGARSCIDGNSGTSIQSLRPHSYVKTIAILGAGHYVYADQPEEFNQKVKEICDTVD
B2AR ag – beta2AR agonists driving receptor internalization, primary screen, cell-based, FAP fluorogen, flow cytometry; Am2.2-beta2AR cells; response, % (test concentration not listed); 0.43% of 340,000 active; AID 504454, 2011;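 active = response above a set limit, near 3 SD of response in nonfluorescent compounds, cut at about 42% in these data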
MC4R antagonist – MC4R antagonists of cAMP signaling, primary screen, cell-based, TR-FRET, antagonist arm of biased-ligand search; Melanocortin receptor 4 (Homo sapiens), P32245; MC4R-expressing cells, MTII-stimulated cAMP, LANCE TR-FRET; inhibition, % at 6.5 µM; 0.48% of 360,000 active;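 active = inhibition above its plate's cutoff, the mean of tested wells on that plate plus 3 SD, cut at about 29% in these data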;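 also: 0% = Melanotan II alone and 100% = Melanotan II plus saturating MCL0020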
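Material: U2OS-MC4R stable cell line | Reagent: Melanotan II challenge after compound preincubation | Doses: One concentration, 6.5 µM nominal | Incubation: 30-min compound preincubation, 1-h Melanotan II challenge, 1-h detection, room temperature | Signal: TR-FRET cAMP assay | Replicates: One well per compound, no replicates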
PfG6PD inh – PfG6PD enzyme inhibitors, primary screen, biochemical, fluorescence intensity, uHTS | PfGluPho enzyme, NADPH resazurin-diaphorase fluorescence | AID 504690, 2011 | inhibition, % at 20 µM | glucose-6-phosphate dehydrogenase-6-phosphogluconolactonase (Plasmodium falciparum 3D7) | 0.78% of 350,000 active;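 active = inhibition reaching at least a set limit at 20 µM in the primary screen, cut at about 59% in these data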;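 also: 0% = DMSO wells with substrate and 100% = DMSO wells lacking glucose-6-phosphate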
U2OS cAMP counter – nonselective cAMP signaling inhibitors, parental cells, counter-screen for MC4R biased antagonist project, cell-based, TR-FRET, U2OS, forskolin, triplicate. shares compounds with MC4R antagonist. LANCE TR-FRET. inhibition, % at 6.5 µM. 26% of 1,600 active. AID 602193, 2012;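 active = mean inhibition over triplicates above the low-control well mean plus 3 SD, set per campaign, cut at about 13% in these data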;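 also: signal is single emission at 671 nm which falls as cellular cAMP rises; 0% = forskolin-stimulated wells and 100% = buffer without forskolin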
MC4R cAMP antag – MC4R cAMP antagonists, retest, confirmation, cell-based, TR-FRET; 27% of 1,600 active; MC4R-expressing cells, MTII-stimulated cAMP; inhibition, % at 6.5 µM; shares compounds with MC4R antagonist; AID 602195, 2012; in the data active = inhibition above about 29%;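 also: 0% = agonist stimulated wells alone and 100% = agonist stimulated wells plus saturating reference antagonist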
* marks the source's active call; other numbers are inactive results; x = not tested or not shown.

SMILES | MC4R barr agon | ABHD5-PLIN5 inh | B2AR ag | MC4R antagonist | PfG6PD inh | U2OS cAMP counter | MC4R cAMP antag
CC(OC(=O)/C(C#N)=C/c1ccc(N(C)C)cc1)C(=O)NCc1ccco1 (configuration not stated) | -2.2 | 4.1 | 2.1 | 73.4* | x | 41.2* | 77.7*
C#CC(=O)N(c1ccc(OC)c(OC)c1)C(C(=O)NC1CCCC1)c1cccs1 (configuration not stated) | 10.5* | 20.1 | 17.3 | 61.7* | 10.5 | -35.9 | 63.3*
O=C(COC(=O)CCc1nc2ccccc2n1-c1ccccc1)Nc1cccc(Cl)c1 | 3.9 | -4.6 | 2.4 | -4.0 | 1.5 | x | x
COC(=O)c1ccc2c(=O)[nH]c(COC(=O)c3c(-c4ccccc4Cl)noc3C)nc2c1 | 1.5 | -7.8 | 3.8 | 28.5* | -26.2 | -1.1 | 5.1
CN(CC(=O)N1CCCCC1)S(=O)(=O)c1ccc(Cl)cc1 | -3.0 | -4.5 | -2.9 | 4.2 | -7.2 | x | x
CSc1ccccc1NC(=O)Cn1c(-c2cscn2)nc2ccccc21 | -0.8 | 6.1 | -27.1 | -5.3 | -7.5 | x | x
O=C(Cn1ncc(Cl)c(Cl)c1=O)N1CCN(Cc2ccccc2)CC1 | -0.2 | 5.5 | 16.5 | 28.8* | 15.0 | 26.2* | 39.9*
CCCN(CC(=O)Nc1ccccc1C)CC(=O)Nc1ccc(Br)cc1F | 1.6 | 0.3 | -8.2 | 28.7* | 17.0 | 0.3 | 3.0
CC(=O)c1ccc(S(=O)(=O)NC2CCCCCCC2)cc1 | 0.8 | -5.8 | -5.7 | 34.5* | -14.3 | -4.5 | -15.7
CCOC(=O)Cc1csc(NC(=O)c2cc(-c3ccncc3)nc3ccccc23)n1 | -1.0 | 6.9 | 25.4 | -8.5 | -18.2 | x | x
COc1cccc(CNC(=O)[C@@H]2CCCN2C(=O)[C@@H]2CCCN2C(=O)OC(C)(C)C)c1 | x | 1.0 | x | x | x | x | x
CC1CC(=Cc2ccc(N)cc2)C(=O)O1 (configuration not stated) | -0.7 | -2.2 | 0.9 | -0.7 | 11.9 | x | x
NS(=O)(=O)c1c(Sc2ccccc2C(=O)O)ccc2ccccc12 | 0.1 | -2.2 | 2.2 | 37.0* | -2.4 | 16.7* | 37.7*
O=S(=O)(Oc1ccccc1)c1ccc(Cl)c(Cl)c1 | 2.4 | 4.6 | -0.5 | 9.4 | 22.0 | x | x
O=C(CCN1C(=O)[C@@H]2Cc3ccccc3CN2C1=O)N[C@H](Cc1ccccc1)C(=O)O | -2.2 | 0.8 | -5.6 | -7.1 | -4.3 | x | x
COC(=O)CNC(=O)C1CCN(S(=O)(=O)c2cnc[nH]2)CC1 | -1.0 | -2.3 | 0.3 | 1.5 | -5.1 | x | x
O=C(COC(=O)CNS(=O)(=O)c1cccc(Br)c1)Nc1ccccc1Sc1ccccc1 | 5.1 | -8.7 | 1.2 | 29.2* | 5.6 | 6.3 | 18.3
COc1ccc(Nc2oc(-c3ccc(OC)cc3)nc2C#N)cc1 | -1.4 | -4.5 | -8.2 | 11.1 | 0.4 | x | x
COc1ccc(/C=C/C(=O)NCC(c2ccc(F)cc2)N2CCOCC2)cc1OC (configuration not stated) | 0.2 | 12.1 | 13.9 | -1.2 | 4.7 | x | x
CCOC(=O)c1cc(-c2ccccc2)sc1NC(=O)COC(=O)c1ccc(Cl)c(S(N)(=O)=O)c1 | 1.7 | -7.9 | 5.0 | 28.8* | -18.5 | 2.8 | 6.9
O=C(NCCc1ccc(C(F)(F)F)cc1)C1CCC(=O)N(CCc2cccc(F)c2)C1 (configuration not stated) | -3.5 | 3.0 | 1.7 | 7.2 | 13.5 | x | x
Cc1ccc(C(C)C)c(OCC(=O)N2CCN(c3ncccn3)CC2)c1 | -3.2 | -9.1 | -1.7 | 1.8 | 5.0 | x | x
C/C(=N\NC(=O)CNC(=O)c1ccccc1Br)c1ccco1 | -0.4 | 2.4 | 2.1 | 4.9 | -1.2 | x | x
Cc1ccc(Cn2ncc(Cl)c(Cl)c2=O)cc1 | -2.4 | 5.8 | 20.2 | 49.4* | 6.0 | 33.2* | 50.2*
CCn1nc(C)c(C2C(C#N)=C(N)Oc3n[nH]c(C)c32)c1C (configuration not stated) | 1.8 | -2.6 | -0.5 | 30.7* | -8.8 | 2.3 | -0.4
SMILES | MC4R barr agon | ABHD5-PLIN5 inh | B2AR ag | MC4R antagonist | PfG6PD inh | U2OS cAMP counter | MC4R cAMP antag
CCCCC(=O)Nc1ccc(C)c(S(=O)(=O)N2CCCCCC2)c1 | -0.1 | 5.7 | 37.1 | -4.1 | 2.8 | x | x
C=CCSc1nc2c(N)ncnc2n1C1OC(CO)C(O)C1O (configuration not stated) | -1.2 | -10.6 | x | 31.2* | -1.6 | -2.7 | -9.2
COc1cc2c(cc1OC)CN(CCC(C)c1ccc(Cl)cc1)CC2 (configuration not stated) | 3.4 | 5.4 | 3.8 | 3.0 | 10.5 | x | x
O=[N+]([O-])c1cc(S(=O)(=O)Oc2ccccc2)ccc1Cl | -2.6 | 3.6 | 40.8 | 30.1* | 11.2 | 34.6* | 17.3
CCCCn1cnc2c(c(-c3ccccc3)c(-c3ccccc3)n2Cc2ccco2)c1=N | -1.1 | 11.6 | -0.6 | 0.7 | 0.7 | x | x
Cc1ccc(S(=O)(=O)NCC(=O)OCc2csc(-c3ccccc3)n2)cc1 | 1.6 | -4.1 | 10.9 | 29.5* | 12.6 | 14.9* | 27.6
CCOc1ccc(OCCSc2nc(C)cc(=O)[nH]2)cc1 | -1.1 | -1.8 | 4.7 | 3.4 | -26.9 | x | x
N#CC(C#N)=C1C=CC=CN1/C(=C\c1ccco1)C(=O)c1ccc(Cl)cc1 | -3.3 | 87.1* | 58.3* | 33.7* | 45.6 | 28.8* | 43.2*
Cc1ccc(S(=O)(=O)NC2CCCc3ccccc32)cc1C (configuration not stated) | 3.5 | -9.8 | 4.4 | 30.8* | 13.0 | -0.7 | 11.2
CCN(CC)S(=O)(=O)c1ccc2oc(Nc3ccc(OC)cc3)nc2c1 | -1.0 | 3.2 | 14.3 | 0.6 | 15.9 | x | x
COC(=O)c1ccc(COC(=O)CNS(=O)(=O)c2ccc(C)cc2)cc1 | 0.6 | 7.0 | -2.5 | 39.5* | -14.9 | 18.8* | 25.7
C[C@]12c3[nH]c4ccccc4c3CCN1C(=O)C(CC(=O)NCCN1CCOCC1)C[C@@H]2C(=O)N1CCOCC1 (some centres not stated) | -0.5 | 4.7 | 3.0 | 4.7 | -6.2 | x | x
COc1ccc(-c2cc3ccccc3oc2=O)cc1 | 0.3 | -10.3 | -4.6 | 3.9 | 14.0 | x | x

High-throughput results as filed in PubChem.
